Data from ChEMBL document CHEMBL1124378, “Synthesis and pharmacological evaluation of a series of 4-piperazinylpyrazolo[3,4-b]- and -[4,3-b][1,5]benzodiazepines as potential anxiolytics” (J Med Chem, 1989).

Assays:
Mus musculus [1] = assay: Dose below which no catalepsy was observed at any time period (following p.o. dosing); type: functional
Procedure, shortened: (§1)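 CFW mice (21-23 g), three per group, dosed orally in water or 0.5% carboxymethylcellulose. Checked at 0.25, 2.5 and 5.0 h for holding one hind limb on a 2-cm rubber bung and staying on a vertical grid, judged against a control by a trained observer.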

Mus musculus [2] = assay: Compound administered perorally was evaluated for the hypothermia (rectal temperature) in mice; type: functional
Procedure, shortened: (§2)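 Groups of three CFW mice (21-23 g) received oral compound in water or 0.5% carboxymethylcellulose. Rectal temperature was taken at 0.25, 2.5 and 5.0 h. Mean change from the group's initial mean was summed over the three times. Hypothermia scored if the summed reduction was >4 °C.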

[3] = molecular target: Muscarinic acetylcholine receptor; assay: Inhibition of [3H]QNB binding to muscarinic cholinergic receptor from male Olac rat brain.
Rattus norvegicus [4] = assay: Rotarod response in rat to assess muscular incoordination (following p.o. dosing); type: functional
Procedure, shortened: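 Male Olac-Wistar rats (140-150 g), five per group, fed ad libitum, dosed orally. Tested 1 and 2 h later on a horizontal rod (2 rpm, 32 mm diameter), maximum 30 s. Mean time compared with vehicle controls by Mann-Whitney U test, significant at p < 0.05.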

Rattus norvegicus [5] = assay: Compound administered perorally was evaluated for the conditioned avoidance response in rats; type: functional
Procedure, shortened: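 Olac-Wistar rats (120-130 g) trained to cross a shuttle box on a 5-s buzzer, with mild shock if no response within 1 s after it ends. Only high-responders used. Groups of five were dosed orally in water or 0.5% carboxymethylcellulose 1 h 50 min before testing. After 10-min habituation they were tested 20 min. Blockade = shocks as % of stimuli presented.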

Rattus norvegicus [6] = species on record: Rattus norvegicus; assay: compound behavior in rat; type: functional; parameters: unit not given here
Procedure, shortened: (§3)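 Olac-Wistar rats (180-190 g), eight per group, dosed orally, front paws placed on a 1.5-cm rod 7 cm above the table. Tested at 0.5, 1, 1.5, 2, 3, 4 and 5 h, up to 20 min hold. Each animal's maximum score (0-5 by time held) was summed, giving a group maximum of 40.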

[7] = molecular target: D(2) dopamine receptor (Bos taurus) (UniProt P20288); assay: Inhibition of [3H]spiperone binding to dopamine receptor D2 from calf caudate
Mus musculus [8] = assay: Compound administered perorally was evaluated for the hypothermia (rectal temperature ) in mice; type: functional; procedure, shortened: as §2
[9] = molecular target: Muscarinic acetylcholine receptor; assay: Compound was evaluated for the inhibition of [3H]QNB binding to Muscarinic acetylcholine receptor from male Olac rat brain.
Rattus norvegicus [10] = species on record: Rattus norvegicus; assay: Compound behavior in rat; type: functional; parameters: unit not given here; procedure, shortened: as §3
[11] = molecular target: D(2) dopamine receptor (Bos taurus) (UniProt P20288); assay: Inhibition of [3H]spiperone binding to Dopamine receptor D2 from calf caudate
Rattus norvegicus [12] = assay: The compound was evaluated for the anticonflict behavior in male wistar rats as rate of responses (conflic) following dose of 20 mg/kg po; type: functional; parameters: unit: responses/min
Procedure, shortened: (§4)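 Male Wistar rats on 23-h food deprivation, water ad libitum, trained to lever-press for food on continuous reinforcement until stable. Compound or vehicle given orally in randomized sequence 60 min before testing. Responses/min were recorded in reward, timeout and conflict components. Differences from control were tested by Wilcoxon test.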

Rattus norvegicus [13] = assay: The compound was evaluated for the anticonflict behavior in male wistar rats as rate of responses (conflict) following dose of 0 mg/kg po; type: functional; parameters: unit: responses/min; procedure, shortened: as §4
Rattus norvegicus [14] = assay: The compound was evaluated for the anticonflict behavior in male wistar rats as rate of responses (conflict) following dose of 10 mg/kg po; type: functional; parameters: unit: responses/min; procedure, shortened: as §4
Rattus norvegicus [15] = assay: The compound was evaluated for the anticonflict behavior in male wistar rats as rate of responses (conflict) following dose of 2.5 mg/kg po; type: functional; procedure, shortened: as §4
Rattus norvegicus [16] = assay: The compound was evaluated for the anticonflict behavior in male wistar rats as rate of responses (conflict) following dose of 5.0 mg/kg po; type: functional; parameters: unit: responses/min; procedure, shortened: as §4
Rattus norvegicus [17] = assay: The compound was evaluated for the anticonflict behavior in male wistar rats as rate of responses (reward) following dose of 0 mg/kg po; type: functional; parameters: unit: responses/min; procedure, shortened: as §4
Rattus norvegicus [18] = assay: The compound was evaluated for the anticonflict behavior in male wistar rats as rate of responses (reward) following dose of 10 mg/kg po; type: functional; parameters: unit: responses/min; procedure, shortened: as §4
Rattus norvegicus [19] = assay: The compound was evaluated for the anticonflict behavior in male wistar rats as rate of responses (reward) following dose of 2.5 mg/kg po; type: functional; procedure, shortened: as §4
Rattus norvegicus [20] = assay: The compound was evaluated for the anticonflict behavior in male wistar rats as rate of responses (reward) following dose of 20 mg/kg po; type: functional; parameters: unit: responses/min; procedure, shortened: as §4
Rattus norvegicus [21] = assay: The compound was evaluated for the anticonflict behavior in male wistar rats as rate of responses (reward) following dose of 40 mg/kg po; type: functional; procedure, shortened: as §4
Rattus norvegicus [22] = assay: The compound was evaluated for the anticonflict behavior in male wistar rats as rate of responses (reward) following dose of 5.0 mg/kg po; type: functional; parameters: unit: responses/min; procedure, shortened: as §4
Rattus norvegicus [23] = assay: The compound was evaluated for the anticonflict behavior in male wistar rats as rate of responses (timeout) following dose of 0 mg/kg po; type: functional; procedure, shortened: as §4
Rattus norvegicus [24] = assay: The compound was evaluated for the anticonflict behavior in male wistar rats as rate of responses (timeout) following dose of 10 mg/kg po; type: functional; parameters: unit: responses/min; procedure, shortened: as §4
Rattus norvegicus [25] = assay: The compound was evaluated for the anticonflict behavior in male wistar rats as rate of responses (timeout) following dose of 2.5 mg/kg po; type: functional; procedure, shortened: as §4
Rattus norvegicus [26] = assay: The compound was evaluated for the anticonflict behavior in male wistar rats as rate of responses (timeout) following dose of 20 mg/kg po; type: functional; parameters: unit: responses/min; procedure, shortened: as §4
Rattus norvegicus [27] = assay: The compound was evaluated for the anticonflict behavior in male wistar rats as rate of responses (timeout) following dose of 40 mg/kg po; type: functional; procedure, shortened: as §4
Rattus norvegicus [28] = assay: The compound was evaluated for the anticonflict behavior in male wistar rats as rate of responses (timeout) following dose of 5.0 mg/kg po; type: functional; parameters: unit: responses/min; procedure, shortened: as §4
Rattus norvegicus [29] = assay: The compound was evaluated for the anticonflict behavior in male wistar rats as rate of responses (conflict) following dose of 40 mg/kg po; type: functional; procedure, shortened: as §4
Mus musculus [30] = assay: Compound administered perorally was evaluated for the dose below which no catalepsy was observed at any time period; type: functional; procedure, shortened: as §1
Rattus norvegicus [31] = assay: Compound administered perorally was evaluated for the conditioned avoidance response in rats

SMILES | EDmin (Mus musculus [1]) [mg/kg] | EDmin (Mus musculus [2]) [mg/kg] | IC50 [3] [µM] | ED (Rattus norvegicus [4]) [mg/kg] | ED (Rattus norvegicus [5]) [mg/kg] | Activity (Rattus norvegicus [6]) | IC50 [7] [µM] | EDmin (Mus musculus [8]) [mg/kg] | IC50 [9] [µM] | Activity (Rattus norvegicus [10]) | IC50 [11] [µM] | other results
Cc1c2c(nn1C)Nc1ccc(F)cc1N=C2N1CCN(C)CC1 | 200 | 25 | 3.2 | >50 | >50 | 50 | 97 | – | – | – | – | –
CN1CCN(C2=Nc3ccccc3Nc3c2cnn3C)CC1 | >400 | – | – | >50 | >50 | – | – | >400 | > 100 | >50 | 1500 | –
CCCn1cc2c(n1)Nc1ccc(F)cc1N=C2N1CCN(C)CC1 | 200 | – | – | 50 | 40 | – | – | 25 | 16 | >50 | 0.18 | –
CN1CCN(C2=Nc3cc(Cl)ccc3Nc3nn(C)cc32)CC1 | 12.5 | 0.8 | 8.9 | >10 | 10 | >25 | 0.68 | – | – | – | – | Activity (Rattus norvegicus [12]): 7.8; Activity (Rattus norvegicus [13]): 1.1; Activity (Rattus norvegicus [14]): 8.1; Activity (Rattus norvegicus [15]): 5.6; Activity (Rattus norvegicus [16]): 6; Activity (Rattus norvegicus [17]): 24.9; Activity (Rattus norvegicus [18]): 26.3; Activity (Rattus norvegicus [19]): 24.9; Activity (Rattus norvegicus [20]): 5.4; Activity (Rattus norvegicus [21]): 14.1; Activity (Rattus norvegicus [22]): 27.5; Activity (Rattus norvegicus [23]): 2.1; Activity (Rattus norvegicus [24]): 6.5; Activity (Rattus norvegicus [25]): 9.3; Activity (Rattus norvegicus [26]): 9.6; Activity (Rattus norvegicus [27]): 4.6; Activity (Rattus norvegicus [28]): 7.9; Activity (Rattus norvegicus [29]): 4.8
CN1CCN(C2=Nc3cc(F)ccc3Nc3nn(C)cc32)CC1 | – | 1.6 | 150 | >20 | 100 | >100 | 2.6 | – | – | – | – | EDmin (Mus musculus [30]): 50 mg/kg; Activity (Rattus norvegicus [12]): 6.9; Activity (Rattus norvegicus [13]): 3; Activity (Rattus norvegicus [14]): 9.6; Activity (Rattus norvegicus [16]): 3.9; Activity (Rattus norvegicus [17]): 47.3; Activity (Rattus norvegicus [18]): 42.1; Activity (Rattus norvegicus [20]): 45.9; Activity (Rattus norvegicus [21]): 48.3; Activity (Rattus norvegicus [22]): 45.1; Activity (Rattus norvegicus [23]): 5.4; Activity (Rattus norvegicus [24]): 7.4; Activity (Rattus norvegicus [26]): 15.4; Activity (Rattus norvegicus [27]): 15.4; Activity (Rattus norvegicus [28]): 5.7; Activity (Rattus norvegicus [29]): 10.1
CN1CCN(C2=Nc3ccccc3Nc3nn(C)cc32)CC1 | 200 | – | – | >50 | >50 | – | – | 50 | 38 | 50 | 6.3 | –
Cc1cc2c(s1)Nc1ccc(F)cc1N=C2N1CCN(C)CC1 [FLUMEZAPINE] | 6.25 | 1.6 | – | 10 | 5 | 20 | – | – | – | – | – | –
Cc1ccc2c(c1)Nc1nn(C)cc1C(N1CCN(C)CC1)=N2 | >400 | 200 | – | >50 | >50 | – | – | – | > 100 | >50 | 5.6 | –
CN1CCN(C2=Nc3cc(Br)ccc3Nc3nn(C)cc32)CC1 | 25 | 12.5 | – | >10 | >5 | – | – | – | > 10 | – | 0.68 | Activity (Rattus norvegicus [12]): 4.1; Activity (Rattus norvegicus [13]): 0.5; Activity (Rattus norvegicus [14]): 5; Activity (Rattus norvegicus [15]): 2.2; Activity (Rattus norvegicus [16]): 2.6; Activity (Rattus norvegicus [17]): 18.7; Activity (Rattus norvegicus [18]): 23; Activity (Rattus norvegicus [19]): 21.9; Activity (Rattus norvegicus [20]): 14.1; Activity (Rattus norvegicus [22]): 22.1; Activity (Rattus norvegicus [23]): 2; Activity (Rattus norvegicus [24]): 8; Activity (Rattus norvegicus [25]): 2.1; Activity (Rattus norvegicus [26]): 4.4; Activity (Rattus norvegicus [28]): 6
CCCCCCn1cc2c(n1)Nc1ccc(F)cc1N=C2N1CCN(C)CC1.Cl | >400 | 100 | 18 | >50 | >50 | >50 | 0.7 | – | – | – | – | –
CN1CCN(C2=Nc3ccc(F)cc3Nc3nn(C)cc32)CC1 | 100 | 1.6 | 43 | >40 | >20 | >50 | 2.6 | – | – | – | – | –
CN1CCN(C2=Nc3cc(F)ccc3Nc3c2cnn3C)CC1 | >200 | – | – | >50 | – | – | – | 100 | – | – | – | ED (Rattus norvegicus [31]): >50 mg/kg
CC(C)n1cc2c(n1)Nc1ccc(F)cc1N=C2N1CCN(C)CC1 | 200 | – | – | 40 | 25 | – | – | 50 | 7.2 | >50 | 1.1 | –
CCn1cc2c(n1)Nc1ccc(F)cc1N=C2N1CCN(C)CC1 | >400 | 6 | 14 | >40 | 50 | 50 | 3.3 | – | – | – | – | –
CN1CCN(C2=Nc3cc(Cl)ccc3Nc3ccccc32)CC1 [CLOZAPINE] | 100 | – | – | 40 | 30 | – | – | 50 | – | 80 | – | –
CNC1=Nc2ccc(Cl)cc2C(c2ccccc2)=[N+]([O-])C1 [CHLORDIAZEPOXIDE] | – | – | – | – | – | – | – | – | – | – | – | Activity (Rattus norvegicus [12]): 3.3; Activity (Rattus norvegicus [13]): 0.6; Activity (Rattus norvegicus [14]): 4.2; Activity (Rattus norvegicus [16]): 1.9; Activity (Rattus norvegicus [17]): 70.2; Activity (Rattus norvegicus [18]): 68.8; Activity (Rattus norvegicus [20]): 54.3; Activity (Rattus norvegicus [22]): 70.8; Activity (Rattus norvegicus [23]): 1.4; Activity (Rattus norvegicus [24]): 3.4; Activity (Rattus norvegicus [26]): 3.7; Activity (Rattus norvegicus [28]): 2.2
